Test results as given in ChEMBL document CHEMBL1132160, “Structure-antiviral activity relationship in the series of pyrimidine and purine N-[2-(2-phosphonomethoxy)ethyl] nucleotide analogues. 1. Derivatives substituted at the carbon atoms of the base” (J Med Chem, 1999).

Columns and labels:
[1] = tested on: Human alphaherpesvirus 2; assay: Inhibitory activity against herpes simplex virus type 2 (HSV-2) G strain.; assay type: functional, organism-based
How it was run: (§1)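 Confluent E6SM cell cultures were inoculated with 100 CCID50 of virus and allowed 1 h for adsorption. Residual virus was then removed, and the cells were incubated with test compound at 400, 200, 100, ... μg/mL. Viral cytopathicity was scored once it reached completion in untreated infected controls.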

[2] = tested on: E6SM; assay: Inhibitory activity against herpes simplex virus type 2 (HSV-2) Lyons strain.; assay type: functional, cell-based, Homo sapiens; how it was run: as §1
[3] = tested on: HEL; assay: Compound was evaluated for inhibitory activity against varicella zoster virus thymidine kinase (VZV TK-) 07/1 strain; NA=not active; assay type: functional, cell-based, Homo sapiens
[4] = tested on: Human alphaherpesvirus 2; assay: Inhibitory activity against herpes simplex virus type 2 (HSV-2) 196 strain.; assay type: functional, organism-based; how it was run: as §1
[5] = tested on: Human alphaherpesvirus 1; assay: Iactivity against herpes simplex virus type 1 (HSV-1) McIntyre strain.; assay type: functional, organism-based; how it was run: as §1
[6] = tested on: E6SM; assay: Compound was evaluated for inhibitory activity against herpes simplex virus type 1 thymidine kinase (HSV-1 TK-) B2006 strain; NA=not active; assay type: functional, cell-based, Homo sapiens; how it was run: as §1
[7] = tested on: Human immunodeficiency virus 1; assay: Inhibitory activity of compound against human immunodeficiency virus type 1 (HIV-1) induced cytopathogenicity in MT-4 cells; assay type: functional, organism-based; details: Human immunodeficiency virus 1, MT4
How it was run: (§2)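 Human MT-4 cells (~4 × 10⁵ cells/mL) were infected with 100 CCID50 of HIV-1 (IIIB)/mL and seeded into wells containing compound dilutions. After 5 days at 37 °C, viable cells were counted by trypan blue exclusion in a blood cell counting chamber.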

[8] = tested on: HEL; assay: Compound was evaluated for inhibitory activity against varicella zoster virus thymidine kinase (VZV TK+) OKA strain; NA=Not Active; assay type: functional, cell-based, Homo sapiens
How it was run: (§3)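 HEL cell cultures, grown to confluence, received 100 CCID50 of virus. After 1 h adsorption, the inoculum was removed and the cultures were incubated with serial concentrations of compound (400, 200, 100, ... μg/mL).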

[9] = Inhibitory activity against murine sarcoma virus induced transformation of murine C3H/3T3 embryo fibroblasts; assay type: functional, Mus musculus
How it was run: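 Murine C3H/3T3 embryo fibroblasts were seeded at 5 × 10⁵ cells/mL. After 24 h they were infected with 80 focus-forming units of MSV for 90–120 min at 37 °C. The medium was then replaced with fresh medium containing various compound concentrations, and transformation was examined microscopically after 6 days.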

[10] = tested on: HEL; assay: Compound was evaluated for inhibitory activity against cytomegalovirus (CMV) Davis strain; NA=Not Active; assay type: functional, cell-based, Homo sapiens; how it was run: as §3
[11] = tested on: HEL; assay: Compound was evaluated for inhibitory activity against cytomegalovirus (CMV) AD 169 strain; NA=not active; assay type: functional, cell-based, Homo sapiens; how it was run: as §3
[12] = tested on: HEL; assay: Compound was evaluated for inhibitory activity against varicella zoster virus thymidine kinase (VZV TK+) YS strain; NA=not active; assay type: functional, cell-based, Homo sapiens; how it was run: as §3
[13] = tested on: Human alphaherpesvirus 1; assay: Inhibitory activity against herpes simplex virus type 1 thymidine kinase (HSV-1 TK-) VMW 1837 strain.
[14] = tested on: Human alphaherpesvirus 1; assay: Inhibitory activity against herpes simplex virus type 1 (HSV-1) F strain; assay type: functional, organism-based; how it was run: as §1
[15] = tested on: Human alphaherpesvirus 1; assay: Inhibitory activity against herpes simplex virus type 1 (HSV-1) KOS strain.; assay type: functional, organism-based; how it was run: as §1
[16] = tested on: Vaccinia virus; assay: Compound was evaluated for inhibitory activity against vaccinia virus (VV); NA=not active; assay type: functional, organism-based, Orthopoxvirus vaccinia
How it was run: (§4)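 Confluent E6SM cell cultures were inoculated with 100 CCID50 of virus and left for 1 h adsorption, then residual virus was removed. Cultures were incubated with test compound at serial concentrations (400, 200, 100, ... μg/mL). Virus-induced cytopathicity was scored once it reached completion in untreated infected control cultures.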

[17] = tested on: Human alphaherpesvirus 1; assay: Inhibition of herpes simplex virus type 1 (HSV-1) F strain; assay type: functional, organism-based; how it was run: as §1
[18] = Inhibitory activity against herpes simplex virus type 2 (HSV-2) 196 strain; assay type: functional; how it was run: as §1
[19] = tested on: Cytomegalovirus; assay: Inhibitory activity against cytomegalovirus (CMV) AD 169 strain; assay type: functional, organism-based; details: Human betaherpesvirus 5; how it was run: as §3
[20] = tested on: Human alphaherpesvirus 2; assay: Inhibitory activity against herpes simplex virus type 2 (HSV-2) G strain; assay type: functional, organism-based; how it was run: as §1
[21] = tested on: Human alphaherpesvirus 1; assay: Inhibitory activity against herpes simplex virus type 1 (HSV-1) KOS strain; assay type: functional, organism-based; how it was run: as §1
[22] = tested on: MT4; assay: Inhibitory activity of compound against human immunodeficiency virus type 1 (HIV-1) induced cytopathogenicity in MT-4 cells; NA=Not Active; assay type: functional, cell-based; how it was run: as §2
[23] = tested on: Cytomegalovirus; assay: Inhibitory activity against cytomegalovirus (CMV) Davis strain; assay type: functional, organism-based; details: Human betaherpesvirus 5; how it was run: as §3
[24] = tested on: Vaccinia virus; assay: Inhibitory activity against vaccinia virus (VV); assay type: functional, organism-based; details: Orthopoxvirus vaccinia; how it was run: as §4
[25] = tested on: Human immunodeficiency virus 1; assay: Antiviral activity against human immunodeficiency virus type-1 (HIV-1) in MT-4 cells; assay type: functional, organism-based; details: Human immunodeficiency virus 1, MT4; how it was run: as §2
[26] = tested on: MT4; assay: Antiviral activity against human immunodeficiency virus type 2 (HIV-2) in MT-4 cells; assay type: functional, cell-based
[27] = tested on: Vaccinia virus; assay: Inhibitory activity against vaccinia virus (VV).; assay type: functional, organism-based, Orthopoxvirus vaccinia; how it was run: as §4

Measured: EC50

Cc1cn(CCOCP(=O)(O)O)c(=O)nc1N
Not Active: [1] | [2] | [3] | [4] | [5] | [6] | [8] | [10] | [11] | [12] | [13] | [14] | [15] | [16]
> 100 µg/mL: [7]
> 200 µg/mL: [9]

Nc1ccn(CCOCP(=O)(O)O)c(=O)n1
70 µg/mL: [23]
Not Active: [2] | [5] | [6] | [22]
300 µg/mL: [17] | [18] | [20] | [21]
75 µg/mL: [19]
> 200 µg/mL: [9]

Nc1ccnc2c1ncn2CCOCP(=O)(O)O
Not Active: [22]
> 400 µg/mL: [24] | [19] | [20] | [21] | [23]
13.8 µg/mL: [9]

Nc1nc(S)c2ncn(CCOCP(=O)(O)O)c2n1
8.9 µg/mL: [26]
1 µg/mL: [9]
9.5 µg/mL: [25]

CC(C)OP(=O)(COCCn1ncc(N)nc1=O)OC(C)C
> 100 µg/mL: [19] | [9] | [23]
Not Active: [1] | [2] | [27] | [4] | [5] | [22] | [13] | [14] | [15]
